Experimental data as given in ChEMBL document CHEMBL2311431, “Synthesis and biological evaluation of some 5-arylidene-2-(1,3-thiazol-2-ylimino)-1,3-thiazolidin-4-ones as dual anti-inflammatory/antimicrobial agents” (Bioorg Med Chem, 2013).
Converted amounts (≈) assume the structure as drawn.

Test system: Micrococcus flavus
Assay: Antibacterial activity against Micrococcus flavus ATCC 10240 after 24 hr by microdilution test
Type: functional
Conditions: ATCC 10240, 24 h
Procedure, shortened: (§1)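 Broth microdilution in LB medium, about 1.0×10^4 cfu per well; compounds from 1 mg/ml stocks in 5% DMSO. Incubated 24 h. MIC is the lowest concentration with no visible growth under a binocular microscope. Run in duplicate, repeated three times.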

| Compound | MIC [µM] |
| --- | --- |
| Cc1cnc(/N=C2\NC(=O)/C(=C/c3ccc([N+](=O)[O-])cc3)S2)s1 | 29 (≈ 10 µg/mL) |

Test system: Talaromyces funiculosus
Assay: Antifungal activity against Penicillium funiculosum ATCC 36839 after 72 hrs by serial dilution technique
Type: functional
Conditions: ATCC 36839, 72 h
Procedure, shortened: (§2)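 Serial dilution in malt broth; compounds from 1 mg/ml stocks in 5% DMSO; 72 h at 28 °C. MIC is the lowest concentration with no visible growth under a binocular microscope. Run in duplicate, repeated three times.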

| Compound | MIC [µM] |
| --- | --- |
| Cc1cnc(/N=C2\NC(=O)/C(=C/c3ccc([N+](=O)[O-])cc3)S2)s1 | 15.8 (≈ 5.47 µg/mL) |

Target: not listed separately
Assay: Inhibition of soybean lipoxygenase assessed as inhibition of sodium linolate conversion to 13-hydroperoxylinoleic acid after 4 mins by spectrophotometry
Parameters: species or system Glycine max
Conditions: read-out: IC50

| Compound | IC50 [µM] |
| --- | --- |
| Cc1cnc(/N=C2\NC(=O)/C(=C/c3ccc([N+](=O)[O-])cc3)S2)s1 | 79 |

Test system: Mus musculus
Assay: Acute toxicity in AKR mouse up to 0.5 mmol/kg, ip
Type: organism-based
Conditions: in vivo

| Compound | Activity |
| --- | --- |
| Cc1cnc(/N=C2\NC(=O)/C(=C/c3ccc([N+](=O)[O-])cc3)S2)s1 | Non-toxic |

Target: T1, Prostaglandin G/H synthase 1 (Ovis aries) (UniProt P05979)
T1 sequence (whole entry): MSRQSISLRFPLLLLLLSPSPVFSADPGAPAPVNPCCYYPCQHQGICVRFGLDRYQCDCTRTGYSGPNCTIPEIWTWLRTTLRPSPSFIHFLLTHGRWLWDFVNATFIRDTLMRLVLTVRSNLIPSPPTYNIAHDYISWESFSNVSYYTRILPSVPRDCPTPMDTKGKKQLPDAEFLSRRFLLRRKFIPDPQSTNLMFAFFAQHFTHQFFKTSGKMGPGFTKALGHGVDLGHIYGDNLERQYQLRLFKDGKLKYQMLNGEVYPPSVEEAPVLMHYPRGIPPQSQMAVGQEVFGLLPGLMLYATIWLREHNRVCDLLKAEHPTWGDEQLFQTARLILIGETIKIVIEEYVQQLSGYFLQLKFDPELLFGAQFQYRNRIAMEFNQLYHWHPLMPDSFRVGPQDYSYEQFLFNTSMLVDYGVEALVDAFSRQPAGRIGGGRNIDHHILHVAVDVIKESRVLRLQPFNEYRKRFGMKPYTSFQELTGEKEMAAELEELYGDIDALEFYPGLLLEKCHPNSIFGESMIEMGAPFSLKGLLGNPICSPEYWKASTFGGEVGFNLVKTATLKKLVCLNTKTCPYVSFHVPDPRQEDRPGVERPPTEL
Assay: Inhibition of ovine COX1 assessed as inhibition of PGF2a production by enzyme immunoassay
Parameters: concentration or dose not given beside the values
Conditions: concentration not given here
Procedure, shortened: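 Ovine COX-1 from a commercial screening kit, tested with 0.1 µM arachidonic acid, which is below the saturating level. COX-derived PGH2 is reduced by SnCl2 to PGF2a, quantified by enzyme immunoassay with a broad prostaglandin antibody. At least triplicate.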

| Compound | inhibition [%] |
| --- | --- |
| Cc1cnc(/N=C2\NC(=O)/C(=C/c3ccc([N+](=O)[O-])cc3)S2)s1 | 68 |

Test system: Aspergillus niger
Assay: Antifungal activity against Aspergillus niger ATCC 6275 after 72 hrs by serial dilution technique
Type: functional
Conditions: ATCC 6275, 72 h
Procedure, shortened: as §2

| Compound | MIC [µM] |
| --- | --- |
| Cc1cnc(/N=C2\NC(=O)/C(=C/c3ccc([N+](=O)[O-])cc3)S2)s1 | 15.8 (≈ 5.47 µg/mL) |

Test system: Escherichia coli
Assay: Bactericidal activity against Escherichia coli ATCC 35210 after 72 hrs by serial subcultivation method
Type: functional
Conditions: ATCC 35210, 72 h

| Compound | MBC [µM] |
| --- | --- |
| Cc1cnc(/N=C2\NC(=O)/C(=C/c3ccc([N+](=O)[O-])cc3)S2)s1 | 232 (≈ 80.4 µg/mL) |

Test system: Aspergillus flavus
Assay: Antifungal activity against Aspergillus flavus ATCC 9643 after 72 hrs by serial dilution technique
Type: functional
Conditions: ATCC 9643, 72 h
Procedure, shortened: as §2

| Compound | MIC [µM] |
| --- | --- |
| Cc1cnc(/N=C2\NC(=O)/C(=C/c3ccc([N+](=O)[O-])cc3)S2)s1 | 15.8 (≈ 5.47 µg/mL) |

Test system: Mus musculus
Assay: Antiinflammatory activity in AKR mouse assessed as inhibition of carrageenan-induced paw edema at 0.01 mmol/kg, ip measured after 3.5 hrs of carrageenan-challenge
Type: functional
Conditions: not given
Procedure, shortened: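 AKR mice of both sexes (pregnant females excluded), 6-10 per group, fasted during the experiment. Edema induced by intradermal 0.05 mL of 2% carrageenin into the right hind paw. Compound given at 0.01 mmol/kg ip, suspended in water with Tween-80, at the same time as carrageenin.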

| Compound | inhibition in vivo at 10 µmol/kg [%] |
| --- | --- |
| Cc1cnc(/N=C2\NC(=O)/C(=C/c3ccc([N+](=O)[O-])cc3)S2)s1 | 55.4 |

Test system: Listeria monocytogenes
Assay: Bactericidal activity against Listeria monocytogenes NCTC 7973 after 72 hrs by serial subcultivation method
Type: functional
Conditions: NCTC 7973, 72 h

| Compound | MBC [µM] |
| --- | --- |
| Cc1cnc(/N=C2\NC(=O)/C(=C/c3ccc([N+](=O)[O-])cc3)S2)s1 | 29 (≈ 10 µg/mL) |

Test system: Aspergillus niger
Assay: Fungicidal activity against Aspergillus niger ATCC 6275 after 72 hrs by serial subcultivation method
Type: functional
Conditions: ATCC 6275, 72 h

| Compound | MFC [µM] |
| --- | --- |
| Cc1cnc(/N=C2\NC(=O)/C(=C/c3ccc([N+](=O)[O-])cc3)S2)s1 | 31.5 (≈ 10.9 µg/mL) |

Test system: Pseudomonas aeruginosa
Assay: Bactericidal activity against Pseudomonas aeruginosa ATCC 27853 after 72 hrs by serial subcultivation method
Type: functional
Conditions: ATCC 27853, 72 h

| Compound | MBC [µM] |
| --- | --- |
| Cc1cnc(/N=C2\NC(=O)/C(=C/c3ccc([N+](=O)[O-])cc3)S2)s1 | 116 (≈ 40.2 µg/mL) |

Test system: Staphylococcus aureus
Assay: Antibacterial activity against Staphylococcus aureus ATCC 6538 after 24 hr by microdilution test
Type: functional
Conditions: ATCC 6538, 24 h
Procedure, shortened: as §1

| Compound | MIC [µM] |
| --- | --- |
| Cc1cnc(/N=C2\NC(=O)/C(=C/c3ccc([N+](=O)[O-])cc3)S2)s1 | 116 (≈ 40.2 µg/mL) |

Test system: Micrococcus flavus
Assay: Bactericidal activity against Micrococcus flavus ATCC 10240 after 72 hrs by serial subcultivation method
Type: functional
Conditions: ATCC 10240, 72 h

| Compound | MBC [µM] |
| --- | --- |
| Cc1cnc(/N=C2\NC(=O)/C(=C/c3ccc([N+](=O)[O-])cc3)S2)s1 | 29 (≈ 10 µg/mL) |

Test system: Aspergillus fumigatus
Assay: Antifungal activity against Aspergillus fumigatus after 72 hrs by serial dilution technique
Type: functional
Conditions: not given
Procedure, shortened: as §2

| Compound | MIC [µM] |
| --- | --- |
| Cc1cnc(/N=C2\NC(=O)/C(=C/c3ccc([N+](=O)[O-])cc3)S2)s1 | 15.8 (≈ 5.47 µg/mL) |

Test system: Aspergillus flavus
Assay: Fungicidal activity against Aspergillus flavus ATCC 9643 after 72 hrs by serial subcultivation method
Type: functional
Conditions: ATCC 9643, 72 h

| Compound | MFC [µM] |
| --- | --- |
| Cc1cnc(/N=C2\NC(=O)/C(=C/c3ccc([N+](=O)[O-])cc3)S2)s1 | 31.5 (≈ 10.9 µg/mL) |

Test system: Trichoderma viride
Assay: Fungicidal activity against Trichoderma viride IAM 5061 after 72 hrs by serial subcultivation method
Type: functional
Conditions: IAM 5061, 72 h

| Compound | MFC [µM] |
| --- | --- |
| Cc1cnc(/N=C2\NC(=O)/C(=C/c3ccc([N+](=O)[O-])cc3)S2)s1 | 31.5 (≈ 10.9 µg/mL) |

Test system: Bacillus cereus
Assay: Antibacterial activity against Bacillus cereus clinical isolate after 24 hr by microdilution test
Type: functional
Conditions: not given
Procedure, shortened: as §1

| Compound | MIC [µM] |
| --- | --- |
| Cc1cnc(/N=C2\NC(=O)/C(=C/c3ccc([N+](=O)[O-])cc3)S2)s1 | 29 (≈ 10 µg/mL) |

Test system: Pseudomonas aeruginosa
Assay: Antibacterial activity against Pseudomonas aeruginosa ATCC 27853 after 24 hr by microdilution test
Type: functional
Conditions: ATCC 27853, 24 h
Procedure, shortened: as §1

| Compound | MIC [µM] |
| --- | --- |
| Cc1cnc(/N=C2\NC(=O)/C(=C/c3ccc([N+](=O)[O-])cc3)S2)s1 | 29 (≈ 10 µg/mL) |

Test system: Trichoderma viride
Assay: Antifungal activity against Trichoderma viride IAM 5061 after 72 hrs by serial dilution technique
Type: functional
Conditions: IAM 5061, 72 h
Procedure, shortened: as §2

| Compound | MIC [µM] |
| --- | --- |
| Cc1cnc(/N=C2\NC(=O)/C(=C/c3ccc([N+](=O)[O-])cc3)S2)s1 | 15.8 (≈ 5.47 µg/mL) |

Test system: Escherichia coli
Assay: Antibacterial activity against Escherichia coli ATCC 35210 after 24 hr by microdilution test
Type: functional
Conditions: ATCC 35210, 24 h
Procedure, shortened: as §1

| Compound | MIC [µM] |
| --- | --- |
| Cc1cnc(/N=C2\NC(=O)/C(=C/c3ccc([N+](=O)[O-])cc3)S2)s1 | 116 (≈ 40.2 µg/mL) |

Test system: Aspergillus fumigatus
Assay: Fungicidal activity against Aspergillus fumigatus after 72 hrs by serial subcultivation method
Type: functional
Conditions: not given

| Compound | MFC [µM] |
| --- | --- |
| Cc1cnc(/N=C2\NC(=O)/C(=C/c3ccc([N+](=O)[O-])cc3)S2)s1 | 31.5 (≈ 10.9 µg/mL) |

Test system: Talaromyces funiculosus
Assay: Fungicidal activity against Penicillium funiculosum ATCC 36839 after 72 hrs by serial subcultivation method
Type: functional
Conditions: ATCC 36839, 72 h

| Compound | MFC [µM] |
| --- | --- |
| Cc1cnc(/N=C2\NC(=O)/C(=C/c3ccc([N+](=O)[O-])cc3)S2)s1 | 31.5 (≈ 10.9 µg/mL) |

Test system: Penicillium ochrochloron
Assay: Fungicidal activity against Penicillium ochrochloron ATCC 9112 after 72 hrs by serial subcultivation method
Type: functional
Conditions: ATCC 9112, 72 h

| Compound | MFC [µM] |
| --- | --- |
| Cc1cnc(/N=C2\NC(=O)/C(=C/c3ccc([N+](=O)[O-])cc3)S2)s1 | 31.5 (≈ 10.9 µg/mL) |

Test system: Listeria monocytogenes
Assay: Antibacterial activity against Listeria monocytogenes NCTC 7973 after 24 hr by microdilution test
Type: functional
Conditions: NCTC 7973, 24 h
Procedure, shortened: as §1

| Compound | MIC [µM] |
| --- | --- |
| Cc1cnc(/N=C2\NC(=O)/C(=C/c3ccc([N+](=O)[O-])cc3)S2)s1 | 29 (≈ 10 µg/mL) |

Test system: Staphylococcus aureus
Assay: Bactericidal activity against Staphylococcus aureus ATCC 6538 after 72 hrs by serial subcultivation method
Type: functional
Conditions: ATCC 6538, 72 h

| Compound | MBC [µM] |
| --- | --- |
| Cc1cnc(/N=C2\NC(=O)/C(=C/c3ccc([N+](=O)[O-])cc3)S2)s1 | 232 (≈ 80.4 µg/mL) |

Test system: Bacillus cereus
Assay: Bactericidal activity against Bacillus cereus clinical isolate after 72 hrs by serial subcultivation method
Type: functional
Conditions: not given

| Compound | MBC [µM] |
| --- | --- |
| Cc1cnc(/N=C2\NC(=O)/C(=C/c3ccc([N+](=O)[O-])cc3)S2)s1 | 29 (≈ 10 µg/mL) |

Test system: Penicillium ochrochloron
Assay: Antifungal activity against Penicillium ochrochloron ATCC 9112 after 72 hrs by serial dilution technique
Type: functional
Conditions: ATCC 9112, 72 h
Procedure, shortened: as §2

| Compound | MIC [µM] |
| --- | --- |
| Cc1cnc(/N=C2\NC(=O)/C(=C/c3ccc([N+](=O)[O-])cc3)S2)s1 | 15.8 (≈ 5.47 µg/mL) |
